The record followed here is ChEMBL document CHEMBL1133115, “Synthesis, biological evaluation, and conformational analysis of A-ring diastereomers of 2-methyl-1,25-dihydroxyvitamin D(3) and their 20-epimers: unique activity profiles depending on the stereochemistry of the A-ring and at C-20” (2000).

Assay [1] is filed under the species Rattus norvegicus. Briefly: Bone calcium-mobilizing (BCM) activity at 500 pmol/day/7days in vitamin D deficient rats on a low calcium diet (0.02% Ca). Format: functional. In a few lines: (§1)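 Vitamin D-deficient rats on a low-calcium diet were given the analogue intraperitoneally once daily for 7 consecutive days during the last week, in propylene glycol/ethanol (95:5). Controls received vehicle only. Serum calcium (mg/100 mL) was measured 24 h after the last dose, with 5-6 rats/group. Results are mean ± SEM, compared with control by Student's t-test.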

Assay [2] is filed under the species Rattus norvegicus. Briefly: Bone calcium-mobilizing (BCM) activity at 260 pmol/day *7day in vitamin D deficient rats on a low-calcium diet ([…]). Format: functional. In a few lines: as §1
The species entered for assay [3] is Rattus norvegicus. The assay can be described thus: evaluated for increasing effect of serum calcium level in normal rats(Ca). Type of assay: functional. In a few lines:
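Normal male Sprague-Dawley rats were used to measure elevation of serum calcium level. Potency is expressed relative to 1α,25-dihydroxyvitamin D3, which is set at 100.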

The test system of assay [4] is HL-60. The assay can be described thus: Differentiation inducing effect on HL-60 cells. Type of assay: functional, Homo sapiens. Summed up: (§2)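 Line 1 is binding to bovine thymus vitamin D receptor. Lines 3 and 6 are differentiation induction in HL-60 cells.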
Assay [5] concerns HL-60. The assay can be described thus: evaluated for differentiation inducing effect on HL-60 cells, relative potency with respect to 1-alpha, 25-Dihydroxyvitamin D3. Format: functional, Homo sapiens. In a few lines: as §2
Assay [6] concerns the target T1, Vitamin D3 receptor (Bos taurus) (UniProt Q28037).
T1 sequence (whole entry): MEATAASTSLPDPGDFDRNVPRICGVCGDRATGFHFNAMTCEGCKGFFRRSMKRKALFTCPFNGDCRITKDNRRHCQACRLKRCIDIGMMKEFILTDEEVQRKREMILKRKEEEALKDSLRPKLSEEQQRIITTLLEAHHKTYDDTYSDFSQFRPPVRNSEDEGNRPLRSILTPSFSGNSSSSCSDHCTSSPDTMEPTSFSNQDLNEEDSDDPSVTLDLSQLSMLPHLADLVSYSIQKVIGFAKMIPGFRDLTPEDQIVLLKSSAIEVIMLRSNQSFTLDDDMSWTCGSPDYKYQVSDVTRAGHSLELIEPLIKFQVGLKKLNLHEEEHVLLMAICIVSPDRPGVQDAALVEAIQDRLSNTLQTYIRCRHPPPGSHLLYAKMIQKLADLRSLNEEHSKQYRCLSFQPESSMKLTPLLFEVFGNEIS
Briefly: Binding affinity for bovine thymus vitamin D3 receptor. In a few lines: as §2

Assay [7] relates to Vitamin D-binding protein (Bos taurus). Briefly: Binding affinity for calf serum vitamin D-binding protein.
The species entered for assay [8] is Rattus norvegicus. Briefly: Bone Calcium-Mobilizing (BCM) activity (260 pmol/day/7 days) in Vitamin D-Deficient Rats on a Low-Calcium Diet (0.02% Ca diet). Type of assay: functional. Summed up: as §1
Assay [9] is filed under the species Rattus norvegicus. Briefly: Bone Calcium-Mobilizing (BCM) activity (260 pmol/day/7 days) in Vitamin D-Deficient Rats on a Low-Calcium Diet. Format: functional. Summed up: as §1

“And” between values parts separate entries of the source, which are not always exact repeats. Equal values may be shown once.

In the case of `C=C1/C(=C\C=C2/CCC[C@]3(C)[C@@H]([C@@H](C)CCCC(C)(C)O)CC[C@@H]23)C[C@H](O)[C@@H](C)[C@H]1O` (stereo in doubt; form 1) [listing 1 of 2 here], the “BCM serum Ca” value in the assay filed under Rattus norvegicus [1] and in the assay filed under Rattus norvegicus [2] was 4.4 mg 100ml-1 in each case. The figures for the Relative potency in the assay listed under Rattus norvegicus [3] and in the assay on HL-60 [4] were 19 and 190, respectively.

As for `C=C1/C(=C\C=C2/CCC[C@]3(C)[C@@H]([C@H](C)CCCC(C)(C)O)CC[C@@H]23)C[C@@H](O)[C@@H](C)[C@H]1O` (stereo in doubt; form 1), the figures for the “BCM serum Ca” value in the assay listed under Rattus norvegicus [1] and in the assay filed under Rattus norvegicus [2] were 5 mg 100ml-1 and 4.9 mg 100ml-1, respectively. The molecule further returned a Relative potency with HL-60 [5] of 1.

Consider `C=C1/C(=C\C=C2/CCC[C@]3(C)[C@@H]([C@@H](C)CCCC(C)(C)O)CC[C@@H]23)C[C@H](O)[C@@H](C)[C@H]1O` (stereo in doubt; form 1) [listing 2 of 2 here], for which the Relative potency was 7 in [6] and below 0.3 in assay [7].

As to `C=C1/C(=C\C=C2/CCC[C@]3(C)[C@@H]([C@H](C)CCCC(C)(C)O)CC[C@@H]23)C[C@@H](O)[C@@H](C)[C@@H]1O` (stereo in doubt; form 2), the “BCM serum Ca” value in the assay listed under Rattus norvegicus [1] is recorded as below 5 mg 100ml-1; in the assay filed under Rattus norvegicus [2], 4.1 mg 100ml-1. The Relative potency was 2 in the assay filed under Rattus norvegicus [3] and 10 in the assay with HL-60 [4].

On to `C=C1/C(=C\C=C2/CCC[C@]3(C)[C@@H]([C@@H](C)CCCC(C)(C)O)CC[C@@H]23)C[C@H](O)[C@@H](C)[C@H]1O` (stereo in doubt; form 2) [listing 1 of 2 here], for which the Relative potency in assay [6] stood at 0.8; in assay [7], 1300.

As to `C=C1/C(=C\C=C2/CCC[C@]3(C)[C@@H]([C@H](C)CCCC(C)(C)O)CC[C@@H]23)C[C@H](O)[C@H](C)[C@@H]1O` (stereo in doubt; form 2), the “BCM serum Ca” value was 4.6 mg 100ml-1 in the assay listed under Rattus norvegicus [1] and below 4.6 mg 100ml-1 in the assay listed under Rattus norvegicus [2]. Besides, the values for the Relative potency in the assay filed under Rattus norvegicus [3] and in the assay with HL-60 [4] were 144 and 730, respectively.

In the case of `C=C1/C(=C\C=C2/CCC[C@]3(C)[C@@H]([C@H](C)CCCC(C)(C)O)CC[C@@H]23)C[C@H](O)[C@H](C)[C@@H]1O` (stereo in doubt; form 1), the figures for the “BCM serum Ca” value in the assay filed under Rattus norvegicus [1] and in the assay filed under Rattus norvegicus [2] were 4.1 mg 100ml-1 and 4.2 mg 100ml-1, respectively.

As to `C=C1/C(=C\C=C2/CCC[C@]3(C)[C@@H]([C@H](C)CCCC(C)(C)O)CC[C@@H]23)C[C@@H](O)[C@@H](C)[C@@H]1O` (stereo in doubt; form 1), the “BCM serum Ca” value came to 4.4 mg 100ml-1 in the assay filed under Rattus norvegicus [1] and 4.6 mg 100ml-1 in the assay listed under Rattus norvegicus [2]. The figures for the Relative potency in the assay listed under Rattus norvegicus [3] and with HL-60 [4] were 115 and 2600, respectively.

As to `C=C1/C(=C\C=C2/CCC[C@]3(C)[C@@H]([C@H](C)CCCC(C)(C)O)CC[C@@H]23)C[C@H](O)[C@H](C)[C@H]1O` (stereo in doubt; form 2), the “BCM serum Ca” value in the assay filed under Rattus norvegicus [1] and in the assay listed under Rattus norvegicus [2] was 3.9 mg 100ml-1 in each case. The molecule further returned a Relative potency with HL-60 [4] of 0.5.

Turning to `C=C1/C(=C\C=C2/CCC[C@]3(C)[C@@H]([C@H](C)CCCC(C)(C)O)CC[C@@H]23)C[C@@H](O)[C@H](C)[C@@H]1O` (stereo in doubt; form 2), the “BCM serum Ca” value in the assay filed under Rattus norvegicus [1] is below 7.8 mg 100ml-1; in the assay filed under Rattus norvegicus [2], below 5.8 mg 100ml-1. Besides, the Relative potency in the assay filed under Rattus norvegicus [3] came out at 655; in the assay with HL-60 [4], 59000.

Regarding `C=C1/C(=C\C=C2/CCC[C@]3(C)[C@@H]([C@@H](C)CCCC(C)(C)O)CC[C@@H]23)C[C@H](O)[C@@H](C)[C@@H]1O` (stereo in doubt; form 2) [listing 1 of 2 here], the Relative potency amounted to 0.3 in [6] and 21 in assay [7].

As for `C=C1/C(=C\C=C2/CCC[C@]3(C)[C@@H]([C@H](C)CCCC(C)(C)O)CC[C@@H]23)C[C@H](O)[C@H](C)[C@H]1O` (stereo in doubt; form 1), the “BCM serum Ca” value is recorded as 4.4 mg 100ml-1 in the assay listed under Rattus norvegicus [1] and 4.3 mg 100ml-1 in the assay filed under Rattus norvegicus [2]. The Relative potency in the assay on HL-60 [4] was found to be 1.

Take `C=C1/C(=C\C=C2/CCC[C@]3(C)[C@@H]([C@@H](C)CCCC(C)(C)O)CC[C@@H]23)C[C@H](O)[C@@H](C)[C@H]1O` (stereo in doubt; form 2) [listing 2 of 2 here]: the “BCM serum Ca” value in the assay filed under Rattus norvegicus [1] was 3.8 mg 100ml-1; in the assay listed under Rattus norvegicus [2], 4.1 mg 100ml-1. In addition, the Relative potency in the assay with HL-60 [4] was found to be 3.

On to `C=C1/C(=C\C=C2/CCC[C@]3(C)[C@@H]([C@H](C)CCCC(C)(C)O)CC[C@@H]23)C[C@@H](O)[C@H](C)[C@@H]1O` (stereo in doubt; form 1), for which, in the assay filed under Rattus norvegicus [2], the “BCM serum Ca” value was below 6 mg 100ml-1. Besides, the Relative potency is 400 in the assay filed under Rattus norvegicus [3] and 200 in the assay on HL-60 [4].

Regarding `C=C1/C(=C\C=C2/CCC[C@]3(C)[C@@H]([C@@H](C)CCCC(C)(C)O)CC[C@@H]23)C[C@H](O)[C@@H](C)[C@@H]1O` (stereo in doubt; form 1) [listing 1 of 2 here], the entries for the “BCM serum Ca” value in the assay listed under Rattus norvegicus [1] and in the assay listed under Rattus norvegicus [2] were 4.3 mg 100ml-1 and 4.4 mg 100ml-1, respectively. Besides, the Relative potency with HL-60 [4] is given as 6.

On to `C=C1/C(=C\C=C2/CCC[C@]3(C)[C@@H]([C@H](C)CCCC(C)(C)O)CC[C@@H]23)C[C@@H](O)[C@@H](C)[C@H]1O` (stereo in doubt; form 2), for which the “BCM serum Ca” value in the assay listed under Rattus norvegicus [1] is recorded as below 4.9 mg 100ml-1; in the assay listed under Rattus norvegicus [2], below 5 mg 100ml-1. Also, the Relative potency in the assay with HL-60 [4] is given as 1.5.

In the case of `C=C1/C(=C\C=C2/CCC[C@]3(C)[C@@H]([C@@H](C)CCCC(C)(C)O)CC[C@@H]23)C[C@H](O)[C@@H](C)[C@@H]1O` (stereo in doubt; form 1) [listing 2 of 2 here], the results for the Relative potency in assay [6] and in [7] were below 0.1 and below 0.3, respectively.

In the case of `C=C1/C(=C\C=C2/CCC[C@]3(C)[C@@H]([C@H](C)CCCC(C)(C)O)CC[C@@H]23)C[C@@H](O)[C@H](C)[C@H]1O` (stereo in doubt; form 2), the “BCM serum Ca” value amounted to 4.3 mg 100ml-1 in the assay listed under Rattus norvegicus [1] and 4.4 mg 100ml-1 in the assay filed under Rattus norvegicus [2]. In the assay with HL-60 [4], the Relative potency is 1.

As for `C=C1/C(=C\C=C2/CCC[C@]3(C)[C@@H]([C@H](C)CCCC(C)(C)O)CC[C@@H]23)C[C@@H](O)[C@H](C)[C@H]1O` (stereo in doubt; form 1), the “BCM serum Ca” value in the assay listed under Rattus norvegicus [1] is reported as 4.7 mg 100ml-1; in the assay filed under Rattus norvegicus [2], 4.8 mg 100ml-1. For the same molecule, in the assay with HL-60 [4], the Relative potency is listed as 3.

Take `C=C1/C(=C\C=C2/CCC[C@]3(C)[C@@H]([C@H](C)CCCC(C)(C)O)CC[C@@H]23)C[C@@H](O)C[C@@H]1O` [CALCITRIOL]: the BCM serum Ca was 6.8 mg 100ml-1 in the assay listed under Rattus norvegicus [8]; <5.5 mg 100ml-1 and <5.4 mg 100ml-1 and <6 mg 100ml-1 and <6.1 mg 100ml-1 in the assay filed under Rattus norvegicus [9]; below 5.5 mg 100ml-1 in the assay filed under Rattus norvegicus [2]. For the same molecule, the Relative potency (in assay [6]; in the assay filed under Rattus norvegicus [3]; in the assay with HL-60 [4]) was 100 throughout.

As to `C=C1/C(=C\C=C2/CCC[C@]3(C)[C@@H]([C@@H](C)CCCC(C)(C)O)CC[C@@H]23)C[C@H](O)[C@@H](C)[C@@H]1O` (stereo in doubt; form 2) [listing 2 of 2 here], the “BCM serum Ca” value was below 5.4 mg 100ml-1 in the assay filed under Rattus norvegicus [1] and below 5.2 mg 100ml-1 in the assay listed under Rattus norvegicus [2]. In the assay on HL-60 [4], the Relative potency is recorded as 1.5.
